Measurements: the RNAGym collection of RNA variant scans (doi:10.1126/science.aae0568)
Fewer inactive variants are shown than the library holds.

B1: tRNA (parent)
chain: GUUCCGUUGGCGUAAUGGUAACGCGUCUCCCUCCUAAGGAGAAGACUGCGGGUUCGAGUCCCGUACGGAACG

Variants of: B1
Test: yeast fitness relative to wild type (ratio to wild type); higher = fitter; tRNA-Arg(CCU), competitive growth, 37 C, YPD
Method in brief: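 Gene amplicons from the start population and from each of six end populations were read by 100-nucleotide paired-end sequencing. Those end populations came from pooled Saccharomyces cerevisiae strains carrying tRNA-Arg(CCU) gene variants at the native locus, competed in YPD at 37°C for 24 hours. Fitness relative to wild type was worked out from changes in genotype frequencies. Genotypes needed ≥ 100 starting reads, and estimates < 0.5 were set to 0.5.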

Variant	yeast fitness
G25A U47C G56C C60U A70U	≤ 0.5
C31U G44C C60U	0.689
A21U C24A A45U	≤ 0.5
C27U U32C C62G	≤ 0.5
G6A C46A	0.97
C5A U54C C61U C62U A69U	0.546
C4G G9A A70C	1.09
A20G A36U C55G	≤ 0.5
G10C A36U A42G G56A U59G	≤ 0.5
G50A C62A	0.875
U8C U13C U47C A65G	≤ 0.5
C24G C31G A36G G44A A69G	≤ 0.5
A21G A42G A45G	0.989
C29U C33A C34U G51C U64A C66U A69C	≤ 0.5
C30G C34U U47A C49A	0.691
C11U C31U C60A U64A	≤ 0.5
C31G C33U A37C C61U A65U	≤ 0.5
C5U C11A G50C C66U	≤ 0.5
A21C A37G C49A C60G C66A	≤ 0.5
G39A A42G G67C	≤ 0.5
U19A C22G G23C C30G C34A C55U	≤ 0.5

Variant	yeast fitness
C4A G18C C34U	≤ 0.5
A15G U35A A57G	≤ 0.5
C29G G39C U47A	0.978
C5U A14U C30U G39C	≤ 0.5
C5U C29G C31G A36U A37C A57C G68C	≤ 0.5
C5G G10A C33U A65C G68C	0.55
A21G U32A U47A	0.556
C22G C33U A40U U59A	0.514
G12C C24U C46U C49G	≤ 0.5
C5A C27A U28G C55U	≤ 0.5
A37G C55G U64C	0.633
G9C U26G C55A	≤ 0.5
G41C A57U U64C	≤ 0.5
G9C U28C C30G C49G	≤ 0.5
A15U A43C	0.825
C24U C27G G38C A57U C60A C62G	≤ 0.5
A20G G38A C46U	0.883
C46G C49G C62A	0.61
A21G A57G C66G	0.599
C11G C27A A57C C62U	≤ 0.5
C11U C29U A57U C61U	≤ 0.5

Variant	yeast fitness
U13C A43U	1.04
C4G A40G G56C	0.537
C31A A65C G67A	≤ 0.5
C5U U26G G58A	0.924
C5G U8A A20C A43C C46A	≤ 0.5
U7G C27U C33U A57U	≤ 0.5
U7A C34G A70U	≤ 0.5
A14G G18C C29G U54C	≤ 0.5
G10C A15G U35A G44A A69C	≤ 0.5
C24A A43U G51C G52C	≤ 0.5
C4A C24A G52C A57C U59A	0.57
U19C A20C C31G G67A	≤ 0.5
C30U G39A C62U G68C	0.571
G6A A15C A36C A42U A43G C55G C61U	≤ 0.5
A15G C30A A43G A57U	0.529
A15C C46U G50A	0.711
A15G U32G A40C	≤ 0.5
U7G C33U A42C A43C C49U A69U	≤ 0.5
A37U A40U	0.72
C4A G17A	0.718
U2C A21U U54G	≤ 0.5

Variant	yeast fitness
A20C U26C C30U C61A	≤ 0.5
G38A U59G	0.705
A14C A65G A69U	0.634
U54A C55A C66G	0.714
C4G G10C G12A A36C U54G C60U A70G	0.615
U2C U19A U26A C29A C46G U54A	≤ 0.5
A20C C34G G67U A69G	≤ 0.5
U7G C30G G56A	0.505
C27G C30G C49U C60U G63C	0.678
C5U C11G G48C C66U	≤ 0.5
A45G C49A	0.609
G17A A20G C27G A36C U47A G68A	≤ 0.5
U8C C11A A20U C66U	≤ 0.5
C30G G48C	0.624
C5U A42C C60G	≤ 0.5
G6A A14U U64G	0.664
U13C A57U U59A A69G	0.561
A36U A42C C61G	≤ 0.5
A45G A69U	1.01
C34U G51U U54A C60U A65C	≤ 0.5
